Data as given in ChEMBL document CHEMBL4219120, “Synthesis and SAR study of new hydroxy and chloro-substituted 2,4-diphenyl 5H-chromeno[4,3-b]pyridines as selective topoisomerase IIα-targeting anticancer agents” (Bioorg Med Chem, 2018).
Activity calls are given as the source filed them. The calls are words filed in the database; no cut-off is given here.

Tests used:
[1] = biological target: T1, DNA topoisomerase 1 (Homo sapiens) (UniProt P11387); experiment: Inhibition of recombinant human topoisomerase 1 assessed as decrease in relaxation of supercoiled pBR322 DNA at 100 uM after 30 mins by agarose gel electrophoresis relative to control
T1 sequence (whole entry): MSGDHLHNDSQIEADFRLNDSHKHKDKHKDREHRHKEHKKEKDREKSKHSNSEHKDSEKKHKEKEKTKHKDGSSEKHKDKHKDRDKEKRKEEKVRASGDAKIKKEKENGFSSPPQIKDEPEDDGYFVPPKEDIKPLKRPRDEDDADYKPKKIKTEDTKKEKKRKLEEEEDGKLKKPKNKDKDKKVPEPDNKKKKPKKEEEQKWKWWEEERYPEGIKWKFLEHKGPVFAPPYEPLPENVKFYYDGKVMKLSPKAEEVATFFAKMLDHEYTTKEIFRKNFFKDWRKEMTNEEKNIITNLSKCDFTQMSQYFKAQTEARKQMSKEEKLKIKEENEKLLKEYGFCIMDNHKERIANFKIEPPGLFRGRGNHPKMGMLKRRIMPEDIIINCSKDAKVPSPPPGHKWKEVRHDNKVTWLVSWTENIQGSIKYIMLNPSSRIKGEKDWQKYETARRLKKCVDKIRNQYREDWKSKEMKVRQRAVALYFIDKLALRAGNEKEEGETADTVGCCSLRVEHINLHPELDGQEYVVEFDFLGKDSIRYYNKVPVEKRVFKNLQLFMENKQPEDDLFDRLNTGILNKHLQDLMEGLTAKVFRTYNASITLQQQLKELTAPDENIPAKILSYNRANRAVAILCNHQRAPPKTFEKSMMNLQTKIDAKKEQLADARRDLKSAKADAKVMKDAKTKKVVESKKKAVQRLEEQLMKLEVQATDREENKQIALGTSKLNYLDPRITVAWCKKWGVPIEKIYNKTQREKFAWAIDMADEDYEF
Outline: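 Supercoiled pBR322 (100 ng) with 1 unit recombinant human topo I in 10 mM Tris-HCl pH 7.9, 150 mM NaCl, 0.1% BSA, 0.1 mM spermidine, 5% glycerol, 30 min at 37 °C. Stopped with SDS/dye stop solution. Run on 0.8% agarose in TAE, 50 V, 1 h; EtBr-stained; bands quantitated under UV. Compounds came from 20 mM DMSO stocks. 20 µM was tested only when inhibition at 100 µM exceeded 30%. Camptothecin was the positive control.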

[2] = biological target: DNA topoisomerase 2-alpha (Homo sapiens) (UniProt P11388); experiment: Inhibition of recombinant human topoisomerase 2alpha assessed as decrease in relaxation of supercoiled pBR322 DNA at 20 uM after 30 mins by agarose gel electrophoresis relative to control
Outline: (§1)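 Recombinant human topo IIα (1 unit) with 100 ng supercoiled pBR322 in 10 mM Tris-HCl pH 7.9, 50 mM NaCl, 50 mM KCl, 5 mM MgCl2, 1 mM EDTA, 1 mM ATP, 15 µg/mL BSA, 30 min at 37 °C. Quenched with 7 mM EDTA. 0.8% agarose/TAE gel, 50 V, 1 h; EtBr stain; UV densitometry. Compounds came from 20 mM DMSO stocks. 20 µM was tested only when inhibition at 100 µM exceeded 30%. Etoposide was the positive control.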

[3] = biological target: DNA topoisomerase 2-alpha (Homo sapiens) (UniProt P11388); experiment: Inhibition of recombinant human topoisomerase 2alpha assessed as decrease in relaxation of supercoiled pBR322 DNA at 20 uM after 30 mins by agarose gel electrophoresis relative to etoposide
[4] = biological target: DNA topoisomerase 2-alpha (Homo sapiens) (UniProt P11388); experiment: Inhibition of recombinant human topoisomerase 2alpha assessed as decrease in relaxation of supercoiled pBR322 DNA at 100 uM after 30 mins by agarose gel electrophoresis relative to etoposide
[5] = biological target: DNA topoisomerase 2-alpha (Homo sapiens) (UniProt P11388); experiment: Inhibition of recombinant human topoisomerase 2alpha assessed as decrease in relaxation of supercoiled pBR322 DNA at 100 uM after 30 mins by agarose gel electrophoresis relative to control; outline: as §1
[6] = tested on: HCT-15; experiment: Antiproliferative activity against human HCT15 cells after 72 hrs by CCK-8 assay; format: functional, cell-based; settings: HCT-15, 72 h
Outline: (§2)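 Cells seeded at 2-4 x 10^4 per well and grown overnight in medium with 10% FBS (37 °C, 5% CO2). After 4 h FBS starvation, medium was replaced with medium containing graded compound concentrations for 72 h. CCK-8 was added for 4 h more, then absorbance read at 450 nm. IC50 came from a four-parameter logistic fit. Mean ± S.D. of three experiments, each in triplicate.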

[7] = tested on: T47D; experiment: Antiproliferative activity against human T47D cells after 72 hrs by CCK-8 assay; format: functional, cell-based; outline: as §2
[8] = biological target: DNA topoisomerase 2-alpha (Homo sapiens) (UniProt P11388); experiment: Potency index, ratio of compound effect for recombinant human topoisomerase 2alpha to etoposide effect for recombinant human topoisomerase 2alpha at 20 uM
[9] = tested on: HeLa; experiment: Antiproliferative activity against human HeLa cells after 72 hrs by CCK-8 assay; format: functional, cell-based; outline: as §2
[10] = biological target: T1, DNA topoisomerase 1 (Homo sapiens); experiment: Inhibition of recombinant human topoisomerase 1 assessed as decrease in relaxation of supercoiled pBR322 DNA at 100 uM after 30 mins by agarose gel electrophoresis relative to camptothecin
[11] = tested on: HeLa; experiment: Potency index, ratio of adriamycin IC50 to compound IC50 for human HeLa cells; format: functional
[12] = tested on: HeLa; experiment: Potency index, ratio of etoposide IC50 to compound IC50 for human HeLa cells; format: functional

Sequence of DNA topoisomerase 2-alpha (Homo sapiens) (P11388 whole entry): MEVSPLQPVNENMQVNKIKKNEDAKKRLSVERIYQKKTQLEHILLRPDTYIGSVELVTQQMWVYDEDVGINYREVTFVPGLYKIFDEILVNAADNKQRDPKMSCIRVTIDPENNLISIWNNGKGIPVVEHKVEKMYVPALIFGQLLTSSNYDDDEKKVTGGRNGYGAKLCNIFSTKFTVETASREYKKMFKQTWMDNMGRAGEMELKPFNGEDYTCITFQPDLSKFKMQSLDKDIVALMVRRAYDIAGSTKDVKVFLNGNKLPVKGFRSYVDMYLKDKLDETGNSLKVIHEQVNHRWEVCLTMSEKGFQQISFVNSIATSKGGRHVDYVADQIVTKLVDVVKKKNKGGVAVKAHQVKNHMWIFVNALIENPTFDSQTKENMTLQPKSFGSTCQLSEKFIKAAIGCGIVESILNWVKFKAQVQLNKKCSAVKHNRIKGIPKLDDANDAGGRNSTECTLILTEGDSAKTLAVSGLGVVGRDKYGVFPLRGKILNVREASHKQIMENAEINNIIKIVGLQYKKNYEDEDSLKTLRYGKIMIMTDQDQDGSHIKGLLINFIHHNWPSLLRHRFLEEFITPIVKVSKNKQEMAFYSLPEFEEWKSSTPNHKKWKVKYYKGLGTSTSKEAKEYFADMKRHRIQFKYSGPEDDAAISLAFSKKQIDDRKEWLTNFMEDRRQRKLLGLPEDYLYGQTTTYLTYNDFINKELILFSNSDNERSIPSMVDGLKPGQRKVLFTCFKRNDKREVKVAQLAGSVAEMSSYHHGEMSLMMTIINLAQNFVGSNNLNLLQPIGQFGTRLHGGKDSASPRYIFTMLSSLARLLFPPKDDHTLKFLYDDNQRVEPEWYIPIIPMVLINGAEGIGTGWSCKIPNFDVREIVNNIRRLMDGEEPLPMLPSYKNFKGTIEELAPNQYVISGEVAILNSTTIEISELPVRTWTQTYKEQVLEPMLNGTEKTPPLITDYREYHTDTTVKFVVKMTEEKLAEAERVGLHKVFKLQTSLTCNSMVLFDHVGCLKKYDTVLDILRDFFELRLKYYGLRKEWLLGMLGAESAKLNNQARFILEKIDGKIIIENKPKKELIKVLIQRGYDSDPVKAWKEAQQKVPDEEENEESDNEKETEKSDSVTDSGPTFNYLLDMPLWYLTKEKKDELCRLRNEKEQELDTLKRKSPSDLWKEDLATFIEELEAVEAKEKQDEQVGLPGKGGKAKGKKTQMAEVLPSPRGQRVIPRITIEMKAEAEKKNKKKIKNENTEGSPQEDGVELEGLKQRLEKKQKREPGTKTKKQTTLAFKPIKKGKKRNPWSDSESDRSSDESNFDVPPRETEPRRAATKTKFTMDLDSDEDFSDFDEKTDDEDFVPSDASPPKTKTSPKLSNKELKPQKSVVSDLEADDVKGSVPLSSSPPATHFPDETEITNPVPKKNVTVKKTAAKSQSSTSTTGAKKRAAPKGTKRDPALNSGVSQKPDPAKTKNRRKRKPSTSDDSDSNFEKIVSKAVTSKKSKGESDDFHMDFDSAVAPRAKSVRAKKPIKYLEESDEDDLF

Row | SMILES | inhibition [1] | inhibition [2] [%] | fold change (FC) [3] | fold change (FC) [4] | inhibition [5] [%] | IC50 [6] [µM] | IC50 [7] [µM] | Ratio [8] | IC50 [9] [µM] | fold change (FC) [10] | Ratio IC50 [11] | Ratio IC50 [12]
1 | Oc1ccc(-c2cc(-c3ccccc3Cl)nc3c2COc2ccccc2-3)cc1 | inactive | 74.5 | 2.1 | 1.24 | 82.7 | 1.74 | 0.75 | 2 | 2.11 | inactive | – | –
2 | Oc1ccc(-c2cc(-c3cccc(Cl)c3)c3c(n2)-c2ccccc2OC3)cc1 | 22.8% | 12.1 | – | – | 79.5 | 3.41 | 1.27 | – | 0.66 | – | 2.6 | 15.2
